Measured values reported in PubChem BioAssay AID588621 (Sanford-Burnham Center for Chemical Genomics, 2011).
The campaign covered roughly 360,000 compounds. About 890 (0.25%) were called active.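 How the source made its calls: active means inhibition at 20 µM, scaled per plate between control wells, above about 37% (limit read from the data); inactive means the rest.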 Many of the other results were omitted from the sample, so actives are more common in it than they were.

What follows are compounds tested against Tyrosine-protein phosphatase non-receptor type 5 (Homo sapiens) (UniProt P54829) (assay: inhibition of human PTPN5 enzyme activity – biochemical, fluorescence intensity, uHTS, primary screen (AID 588621;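 further: 0% = DMSO with enzyme and substrate and 100% = substrate only without enzyme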)). Conditions: recombinant STEP, OMFP fluorogenic substrate, at 20 µM, active compounds read high.
Sequence of Tyrosine-protein phosphatase non-receptor type 5 (Homo sapiens) (P54829 whole entry, looked up): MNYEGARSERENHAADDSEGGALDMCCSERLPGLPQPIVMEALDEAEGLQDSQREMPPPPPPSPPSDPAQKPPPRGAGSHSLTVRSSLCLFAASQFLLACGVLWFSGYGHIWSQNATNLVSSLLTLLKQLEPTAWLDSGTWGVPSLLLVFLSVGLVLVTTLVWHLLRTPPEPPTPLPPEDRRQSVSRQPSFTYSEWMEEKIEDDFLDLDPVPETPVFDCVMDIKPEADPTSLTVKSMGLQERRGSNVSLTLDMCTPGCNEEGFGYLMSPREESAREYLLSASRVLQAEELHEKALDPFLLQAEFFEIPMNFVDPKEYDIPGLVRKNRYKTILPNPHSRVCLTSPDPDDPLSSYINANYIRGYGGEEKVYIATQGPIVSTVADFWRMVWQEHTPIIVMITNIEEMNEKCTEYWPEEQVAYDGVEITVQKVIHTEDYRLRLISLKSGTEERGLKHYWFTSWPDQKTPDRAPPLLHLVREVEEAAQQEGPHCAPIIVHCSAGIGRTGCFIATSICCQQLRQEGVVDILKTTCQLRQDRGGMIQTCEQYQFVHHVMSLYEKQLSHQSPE
Procedure, shortened: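 medium = Bis-Tris buffer pH 6.0, 2.5 mM DTT, 0.005% Tween 20 | test system = STEP (striatal-enriched tyrosine phosphatase) enzyme, cell-free | measure = normalized % inhibition | compound dosing = 20 µM, 1% DMSO | also added = 25 µM OMFP | schedule = reaction 20 min, ambient temperature | measured by = fluorescence read at 480 nm ex / 540 nm em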

Q: With `COc1ccc(N2C(=O)/C(=C/c3ccco3)C(=O)NC2=S)cc1` as the compound, how does the inhibition read?
A: 63.7% (active)

Q: With `COc1ccc(-n2c(-c3ccccc3)nc3ccccc3c2=O)cc1` as the compound, how does the inhibition read?
A: -0.9% (inactive)

Q: For `CC1CC=CCC12C(=O)NC(=S)NC2=O` (stereo not given), which inhibition is on record?
A: 0% (inactive)

Q: Which inhibition does the source give for `CN(C)CCN(CC1CCCN(Cc2ccccc2F)C1)C(=O)Cc1ccc(F)c(F)c1` (stereo not given) here?
A: -2% (inactive)

Q: How did the inhibition turn out when `O=C(c1cc2nc(-c3ccccc3)cc(-c3ccccc3)n2n1)N1CCC2(CC1)OCCO2` was run?
A: 0.4% (inactive)
